Assay [1] in a line: HUVEC growth inhibition – cell-based, human, primary screen (AID 575).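 Further: 100% = median of untreated cell wells with 0.1% DMSO on each plate.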 As to conditions: HUVEC proliferation, CellTiter-Glo luminescence, 72 h; at 10 µM; stronger effect = lower value. The method, boiled down: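 Assay system: primary human umbilical vein endothelial cells / Buffer or medium: endothelial basal medium with 2% FBS plus growth supplements / Compound dosing: one dose, 10 µM final, 0.1% DMSO / Timing: 72 h treatment at 37 °C / Signal: CTG luminescence / Benchmarks: 32 DMSO-only cell-control wells (high), 32 MePR drug-control wells (low) per plate / Plate: collagen-coated 384-well format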

Assay [2] in a line: H69AR cell proliferation blockers – human, duplicate replicates, primary screen (AID 580;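 active means viability at or under a set limit in both replicates, limit being median viability minus 3 SD, cut at about 48% in these data, passing the limit was not always enough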;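 further: 100% = mean luminescence of untreated wells and 0% = no signal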). The conditions noted are these: H69AR lung tumor cells viability, ATP luminescence, 72 h; at 10 µM; stronger effect = lower value.
Assay [3] is described as follows: MRP1 drug-resistance reversers in H69AR cells – cell-based, doxorubicin co-treatment, pilot screen (AID 601;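 active means viability loss from added drug above about 55%, and viability with drug at most 40%, in both replicates, limit read from the data, passing the limit was not always enough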). As to conditions: CellTiter-Glo, 72 h, at 10 µM; for differential viability (reversal): stronger effect = higher value. (In ATP-based viability assays light output follows the ATP content of the culture.)
Assay [4] is described as follows: yeast transport mutant growth inhibition pilot in 384-well plates, post-Golgi transport modulator project (AID 636; in the data active means inhibition above about 31%). As to conditions: absorbance 615 nm, about 18 h, stronger effect = higher value.
The nature of assay [5]: growth suppression of yeast trafficking mutant, preliminary HTS, modulators of trafficking downstream of Golgi apparatus project, 1536-format plate, OD 615 nm (AID 637; in the data active means inhibition above about 30%). The conditions noted are these: yeast transport mutant growth, absorbance 615 nm, 18 h; stronger effect = higher value.
[6] abbreviates: H69AR cells + 2 uM doxorubicin, measured here: viability with 2 uM doxorubicin, stronger effect = lower value.
Where [7] appears, read: H69AR cells, compound alone cytotoxicity.

Active and inactive are the calls of the source.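 How the source made its calls, unless noted: active means viability at or below 30% in both replicate assays; inconclusive means viability at or below 30% in just one of the two assays; inactive means the rest.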

For orientation: viability means a read-out of living cells in per cent, often relative to untreated cells. What is called inhibition is the relative decrease from the control value, in per cent. With `CC1(C)NC(=O)N(CCCOc2ccc(Br)cc2Cl)C1=O`, the viability in assay [1] was 86% (inactive); in assay [2], 89.7% (inactive); in assay [3] (setting [6]), 74.3%; in assay [3] (setting [7]), 89.7%. In addition, in assay [3] (H69AR cells + 2 uM doxorubicin), the differential viability (reversal) was 15.5% (inactive). For the same compound, the inhibition was -3.82% (inactive) in assay [4] and 4.29% (inactive) in assay [5].

Regarding `COc1ccc(Cl)cc1-c1n[nH]c(=S)o1`, the viability in assay [1] is 86.9% (inactive); in assay [2], 95.5% (inactive); in assay [3] (setting [6]), 81.8%; in assay [3] (setting [7]), 95.5%. Also, the differential viability (reversal) in assay [3] (H69AR cells + 2 uM doxorubicin) is 13.7% (inactive). Also, the inhibition was -6.4% (inactive) in assay [4] and -1.27% (inactive) in assay [5].

As to `CC(O)CN(Cc1cccc(Cl)c1)CC(C)O` (configuration not stated), the viability in assay [1] was 100% (inactive); in assay [2] it was 99.4% (inactive); in assay [3] (setting [6]), 100%; in assay [3] (setting [7]), 99.4%. Besides, the differential viability (reversal) in assay [3] (H69AR cells + 2 uM doxorubicin) is -0.905% (inactive). The inhibition in assay [4] is -1.32% (inactive); in assay [5], 4.13% (inactive).

As to `C=CCn1c(Br)nc2c1c(=O)[nH]c(=O)n2C`, the viability in assay [1] is 97.7% (inactive); in assay [2], 85.1% (inactive); in assay [3] (setting [6]), 78.7%; in assay [3] (setting [7]) it was 85.1%. Moreover, the differential viability (reversal) in assay [3] (H69AR cells + 2 uM doxorubicin) is 6.37% (inactive). Moreover, the figures for the inhibition in assay [4] and in assay [5] were -6.93% (inactive) and 3.33% (inactive), respectively.

`COc1ccc(-c2nn3c(-c4cccc(C)c4)nnc3s2)cc1OC`: the viability in assay [1] is 51.1% (inactive); in assay [2] it was 35.2% (active); in assay [3] (setting [6]), 79.2%; in assay [3] (setting [7]), 35.2%. Moreover, the differential viability (reversal) in assay [3] (H69AR cells + 2 uM doxorubicin) is -44% (inactive). Also, the inhibition in assay [4] was -0.4% (inactive); in assay [5], -4.13% (inactive).

Consider `O=C(Nc1ccccc1C(=O)N1CCOCC1)C1COc2ccccc2O1` (configuration not stated), for which the viability is 100% (inactive) in assay [1], 103% (inactive) in assay [2], 96.6% in assay [3] (setting [6]) and 103% in assay [3] (setting [7]). The differential viability (reversal) in assay [3] (H69AR cells + 2 uM doxorubicin) was 6.71% (inactive). For the same compound, the inhibition in assay [4] was -0.53% (inactive); in assay [5], 0% (inactive).

Turning to `Cc1cc(NC(=O)COc2ncnc3sc(C)c(C)c23)no1`, the viability in assay [1] was 97.6% (inactive); in assay [2], 89.8% (inactive); in assay [3] (setting [6]), 86.7%; in assay [3] (setting [7]), 89.8%. The differential viability (reversal) in assay [3] (H69AR cells + 2 uM doxorubicin) is 3.08% (inactive). The inhibition was -3.77% (inactive) in assay [4] and 5.56% (inactive) in assay [5].

For the compound `CCOc1ccc(N(CC(=O)NCc2cccc(OC)c2)S(=O)(=O)c2c(C)noc2C)cc1`, the viability in assay [1] is 93.4% (inactive); in assay [2], 91.2% (inactive); in assay [3] (setting [6]), 95.8%; in assay [3] (setting [7]), 91.2%. In assay [3] (H69AR cells + 2 uM doxorubicin), the differential viability (reversal) was -4.58% (inactive). For the same compound, the inhibition in assay [4] is 0.27% (inactive); in assay [5], -2.86% (inactive).

With `Cc1c(N(C)C)nc2ccccc2c1N`, the viability in assay [1] was 83.8% (inactive); in assay [2], 84.4% (inactive); in assay [3] (setting [6]), 89.7%; in assay [3] (setting [7]) it was 84.4%. Also, the differential viability (reversal) in assay [3] (H69AR cells + 2 uM doxorubicin) was -5.31% (inactive). Also, the inhibition in assay [4] was -4% (inactive); in assay [5] it was 2.54% (inactive).

For `CCOc1ccc(N2CC(C(=O)Nc3ccc(F)cc3F)CC2=O)cc1` (configuration not stated), the viability in assay [1] was 110% (inactive); in assay [2], 111% (inactive); in assay [3] (setting [6]), 90.9%; in assay [3] (setting [7]) it was 111%. Further, the differential viability (reversal) in assay [3] (H69AR cells + 2 uM doxorubicin) was 19.7% (inactive). Further, the inhibition in assay [4] was -0.26% (inactive); in assay [5], -5.08% (inactive).

Consider `COC(=O)c1cc(Br)ccc1-c1ccc(/C=N/n2nnnc2N)o1`, for which the viability in assay [1] is 58.1% (inactive); in assay [2], 80.6% (inactive); in assay [3] (setting [6]), 66.7%; in assay [3] (setting [7]), 80.6%. The differential viability (reversal) in assay [3] (H69AR cells + 2 uM doxorubicin) is 14% (inactive). Besides, the inhibition in assay [4] was -2.47% (inactive); in assay [5], 6.51% (inactive).

As to `COCCOC(=O)C1=C(C)NC(=O)CC1c1cc2c(cc1Br)OCO2` (configuration not stated), the viability in assay [1] was 89.4% (inactive); in assay [2] it was 97.4% (inactive); in assay [3] (setting [6]), 72.4%; in assay [3] (setting [7]) it was 97.4%. Besides, the differential viability (reversal) in assay [3] (H69AR cells + 2 uM doxorubicin) was 25.1% (inactive). Moreover, the results for the inhibition in assay [4] and in assay [5] were -4.67% (inactive) and 2.86% (inactive), respectively.

With `COc1ccccc1C(=O)NCCNC(=O)c1ccco1`, the viability in assay [1] was 112% (inactive); in assay [2], 91.6% (inactive); in assay [3] (setting [6]) it was 96.5%; in assay [3] (setting [7]), 91.6%. Moreover, the differential viability (reversal) in assay [3] (H69AR cells + 2 uM doxorubicin) is -4.88% (inactive). Also, the inhibition in assay [4] was -4.53% (inactive); in assay [5], 0.48% (inactive).

For `O=C(c1ccc(S(=O)(=O)N2CCOCC2)cc1)N1CCc2ccccc2C1`, the viability in assay [1] was 98.1% (inactive); in assay [2], 91.1% (inactive); in assay [3] (setting [6]), 88.2%; in assay [3] (setting [7]), 91.1%. Further, the differential viability (reversal) in assay [3] (H69AR cells + 2 uM doxorubicin) is 2.92% (inactive). The values for the inhibition in assay [4] and in assay [5] were -2.37% (inactive) and 9.37% (inactive), respectively.

Regarding `COC(=O)COc1ccc(C(=O)OC)cc1`, the viability is 92.8% (inactive) in assay [1], 108% (inactive) in assay [2], 97.4% in assay [3] (setting [6]) and 108% in assay [3] (setting [7]). In addition, in assay [3] (H69AR cells + 2 uM doxorubicin), the differential viability (reversal) was 10.4% (inactive). Moreover, the inhibition in assay [4] is -1.84% (inactive); in assay [5] it was -2.38% (inactive).

As for `Cc1ccc(N2CC(C(=O)Nc3ccc4c(c3)OCO4)CC2=O)cc1` (configuration not stated), the viability in assay [1] is 101% (inactive); in assay [2], 99.6% (inactive); in assay [3] (setting [6]), 87.6%; in assay [3] (setting [7]) it was 99.6%. In assay [3] (H69AR cells + 2 uM doxorubicin), the differential viability (reversal) is 12% (inactive). For the same compound, the inhibition in assay [4] was -3.25% (inactive); in assay [5], -0.79% (inactive).

Take `O=c1cc(CSc2nnc(COc3ccc(Cl)cc3)o2)c2ccccc2[nH]1`: the viability in assay [1] is 86.8% (inactive); in assay [2], 90.2% (inactive); in assay [3] (setting [6]), 92.9%; in assay [3] (setting [7]) it was 90.2%. In assay [3] (H69AR cells + 2 uM doxorubicin), the differential viability (reversal) was -2.67% (inactive). In addition, the inhibition was -2.11% (inactive) in assay [4] and -6.67% (inactive) in assay [5].

As to `Cc1nc(SCC(=O)c2c[nH]c3ccccc23)n[nH]1`, the viability in assay [1] was 81.1% (inactive); in assay [2] it was 95.9% (inactive); in assay [3] (setting [6]), 81.4%; in assay [3] (setting [7]) it was 95.9%. In assay [3] (H69AR cells + 2 uM doxorubicin), the differential viability (reversal) was 14.5% (inactive). The inhibition is -7.5% (inactive) in assay [4] and -0.32% (inactive) in assay [5].

As for `C=C(C)Cn1c(CCNC(=O)CC)nc2ccccc21`, the viability in assay [1] is 100% (inactive); in assay [2], 104% (inactive); in assay [3] (setting [6]), 91.4%; in assay [3] (setting [7]) it was 104%. Further, in assay [3] (H69AR cells + 2 uM doxorubicin), the differential viability (reversal) was 12.7% (inactive). The inhibition in assay [4] is -3.95% (inactive); in assay [5] it was -0.63% (inactive).

As to `O=c1c2ccccc2c(C=Nc2ccc(Cl)cn2)c(O)n1-c1cc(Cl)ccc1N1CCOCC1`, the viability in assay [1] was 91.7% (inactive); in assay [2], 89.1% (inactive); in assay [3] (setting [6]) it was 81.8%; in assay [3] (setting [7]), 89.1%. Besides, in assay [3] (H69AR cells + 2 uM doxorubicin), the differential viability (reversal) is 7.31% (inactive). For the same compound, the values for the inhibition in assay [4] and in assay [5] were -0.65% (inactive) and -3.49% (inactive), respectively.

For `Cc1nc(C)c(C(=O)C2=C(O)C(=O)N(CCN3CCOCC3)C2c2ccco2)s1` (configuration not stated), the viability is 109% (inactive) in assay [1], 86.3% (inactive) in assay [2], 89.7% in assay [3] (setting [6]) and 86.3% in assay [3] (setting [7]). In assay [3] (H69AR cells + 2 uM doxorubicin), the differential viability (reversal) is -3.34% (inactive). Moreover, the inhibition was -4.8% (inactive) in assay [4] and 3.02% (inactive) in assay [5].

These data come from PubChem BioAssay.
